Data on five compounds can be found in ChEMBL document CHEMBL4765234 (J Med Chem, 2016).

Structures are written as SMILES. Calls of active or inactive are those of the source. The calls are words filed in the database; no cut-off is given here. A value given as a limit tells only on which side of the number the result lay.

By half-life is commonly meant how long it takes for the measured level to halve. One may read the bioavailability as the share of a dose that reaches the circulation, judged against a reference dose that is usually intravenous. One may read the Tmax as the time at which the peak concentration occurs. By Cmax is commonly meant the highest concentration seen after dosing.

In series [1] the target is Free fatty acid receptor 1 (Homo sapiens, UniProt O14842). The series can be described thus: Displacement of [3H]-(S)-2-(6-((2',6'-dimethyl-4'-(3-(methylsulfonyl)propoxy)biphenyl-3-yl)methoxy)-2,3-dihydrobenzofuran-3-yl)acetic acid from human recombinant full-length GPR40 expressed in human HEK293 cell membrane assessed as Koff rate measured after 2 hrs by radioligand competitive assay. The series is classed as cell membranes. The following applies: filed as agonist.

A short description of series [2]: Metabolic stability in mouse liver microsomes assessed as compound hydrolysis incubated for 30 mins by LC-MS/MS analysis. The series is classed as ADME, Microsome. Particulars: read-out: Drug degradation. In outline:
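Incubated 30 min with mouse or human liver microsomes. Stability reported as % metabolized.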

Series [3] is described as follows: Clearance in mouse hepatocytes by LC-MS/MS analysis. The series is classed as ADME, cell-based, Hepatocyte.
Series [4] concerns Rattus norvegicus. Description: Hypoglycemic activity in Zucker fatty diabetes mellitus rat model assessed as reduction in blood glucose level administered orally for 21 days and measured at 10 to 60 mins post glucose challenge on day 1 by OGTT. The series is classed as functional, organism-based. The following applies: dose 0.03-1 mg/kg, time 21.0 day.
For the next series, the system named is Mus musculus. Description: Hypoglycemic activity in Balb/c mouse assessed as reduction in blood glucose level at 0.03 to 3 mg/kg, po administered 60 mins prior to glucose challenge and measured at 7 to 60 mins by IPGTT. In kind it is functional, organism-based. The following applies: dose 0.03-3 mg/kg.
Series [5] addresses T1, Peroxisome proliferator-activated receptor alpha (Homo sapiens) (UniProt Q07869).
T1 sequence (whole entry): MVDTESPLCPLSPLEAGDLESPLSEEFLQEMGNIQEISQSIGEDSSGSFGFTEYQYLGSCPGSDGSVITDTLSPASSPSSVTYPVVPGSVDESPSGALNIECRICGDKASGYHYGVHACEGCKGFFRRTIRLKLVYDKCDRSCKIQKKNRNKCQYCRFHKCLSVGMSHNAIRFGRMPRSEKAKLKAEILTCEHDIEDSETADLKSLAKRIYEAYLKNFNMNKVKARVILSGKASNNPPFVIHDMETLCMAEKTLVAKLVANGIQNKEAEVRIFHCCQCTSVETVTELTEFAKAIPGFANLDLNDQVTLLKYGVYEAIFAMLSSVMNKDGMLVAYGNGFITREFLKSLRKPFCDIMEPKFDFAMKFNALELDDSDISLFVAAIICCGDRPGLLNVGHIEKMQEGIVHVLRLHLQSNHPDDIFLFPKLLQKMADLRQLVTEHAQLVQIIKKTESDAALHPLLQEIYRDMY
Description: Agonist activity at human Gal4-fused PPARalpha LBD expressed in African green monkey CV1 cells cotransfected with pRL-SV40 plasmid assessed as maximum efficacy measured after 24 hrs by luciferase reporter gene assay relative to control. In kind it is cell-based. The following applies: CV-1. In a few lines: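 CV1 African green monkey kidney cells were cotransfected, in DMEM with 5% charcoal-stripped FBS, with two plasmids: an SV40-driven Gal4 DBD–PPARα or PPARδ LBD hybrid, and a 5×Gal4-element firefly luciferase reporter. Cells were replated at 15000/well for 4 h, then exposed to 0.17 nM–10 μM in half-log steps for 24 h. Luciferase was read, normalized to maximum from 10 μM reference agonist, and fit by a 4-parameter model.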
Background: Reporter assays use an easily measured gene product as a stand-in for the process of interest.

Series [6] has as its system Rattus norvegicus. Description: Hypoglycemic activity in Zucker fatty diabetes mellitus rat model assessed as increase in insulin levels in plasma at 0.03 to 1 mg/kg, po administered for 21 days and measured at 10 to 60 mins post glucose challenge on day 21 by OGTT. In kind it is functional, organism-based. The following applies: dose 0.03-1 mg/kg, time 21.0 day.
The nature of series [7]: Volume of distribution at steady state in dog at 3 mg/kg, po or 1 mg/kg, iv by LC/MS/MS analysis. In kind it is ADME, organism-based, Canis lupus familiaris. Particulars: in vivo, read-out: Vdss. In outline:
(§1)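 Dosed to mice, rats or beagle dogs. Blood collected at selected time points with EDTA anticoagulant, processed to plasma and analysed by LC/MS/MS. Parameters obtained by noncompartmental analysis.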

Series [8] is described as follows: Half-life in dog at 3 mg/kg, po or 1 mg/kg, iv by LC/MS/MS analysis. The series is classed as ADME, organism-based, Canis lupus familiaris. The following applies: in vivo. In a few lines:
as §1

A short description of series [9]: Oral bioavailability in rat at 3 mg/kg by LC/MS/MS analysis. In kind it is ADME, organism-based. The following applies: in vivo. In a few lines: as §1
Series [10] in a line: Oral bioavailability in dog at 3 mg/kg by LC/MS/MS analysis. The series is classed as ADME, organism-based, Canis lupus familiaris. The following applies: in vivo. In outline: as §1
A short description of series [11]: Tmax in dog at 3 mg/kg, po or 1 mg/kg, iv by LC/MS/MS analysis. The series is classed as ADME, organism-based, Canis lupus familiaris. The following applies: in vivo. In a few lines:
as §1

A short description of series [12]: Clearance in mouse plasma at 3 mg/kg, po or 1 mg/kg, iv by LC/MS/MS analysis. The series is classed as ADME, organism-based. In outline:
(§2)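 Mice, rats and beagle dogs were dosed. Blood was collected into EDTA at set time points and processed to plasma for LC/MS/MS bioanalysis. Parameters were derived by noncompartmental analysis.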

The nature of series [13]: Drug metabolism in dog feces assessed as metabolite formation by LC-MS/MS analysis. In kind it is ADME, tissue-based, Canis lupus familiaris.
Series [14] in a line: Clearance in rat plasma at 3 mg/kg, po or 1 mg/kg, iv by LC/MS/MS analysis. The series is classed as ADME, organism-based. In a few lines: as §2
Series [15] in a line: Clearance in dog plasma at 3 mg/kg, po or 1 mg/kg, iv by LC/MS/MS analysis. In kind it is ADME, organism-based, Canis lupus familiaris. In outline:
as §2

Series [16] in a line: Drug metabolism in dog plasma assessed as metabolite formation by LC-MS/MS analysis. In kind it is ADME, cell-free, Canis lupus familiaris.
Series [17] can be described thus: Cmax in mouse plasma at 3 mg/kg, po or 1 mg/kg, iv by LC/MS/MS analysis. Further details: dose 3 mg/kg. The series is classed as ADME, organism-based. In a few lines: as §2
Series [18] in a line: Half-life in rat at 3 mg/kg, po or 1 mg/kg, iv by LC/MS/MS analysis. In kind it is ADME, organism-based. Particulars: in vivo. In outline:
as §1

The nature of series [19]: Tmax in rat at 3 mg/kg, po or 1 mg/kg, iv by LC/MS/MS analysis. The following applies: in vivo. In kind it is ADME, organism-based. In outline: as §1
The nature of series [20]: Half-life in mouse at 3 mg/kg, po or 1 mg/kg, iv by LC/MS/MS analysis. In kind it is ADME, organism-based. The following applies: in vivo. In a few lines: as §1
Series [21] is described as follows: Cmax in dog plasma at 3 mg/kg, po or 1 mg/kg, iv by LC/MS/MS analysis. In kind it is ADME, organism-based, Canis lupus familiaris. Further details: dose 3 mg/kg. In outline:
as §2

Series [22] can be described thus: Volume of distribution at steady state in rat at 3 mg/kg, po or 1 mg/kg, iv by LC/MS/MS analysis. In kind it is ADME, organism-based. The following applies: in vivo, read-out: Vdss. In outline: as §1
A short description of series [23]: Cmax in rat plasma at 3 mg/kg, po or 1 mg/kg, iv by LC/MS/MS analysis. On the set-up: dose 3 mg/kg. In kind it is ADME, organism-based. In outline: as §2
Series [24] in a line: Elimination half-life in mouse plasma at 3 mg/kg, po or 1 mg/kg, iv by LC/MS/MS analysis. The series is classed as ADME, organism-based. In a few lines:
as §1

A short description of series [25]: Elimination half-life in dog plasma at 3 mg/kg, po or 1 mg/kg, iv by LC/MS/MS analysis. In kind it is ADME, organism-based, Canis lupus familiaris. In outline:
as §1

The nature of series [26]: Volume of distribution at steady state in mouse at 3 mg/kg, po or 1 mg/kg, iv by LC/MS/MS analysis. In kind it is ADME, organism-based. The following applies: in vivo, read-out: Vdss. In a few lines:
as §1

Series [27] in a line: Oral bioavailability in mouse at 3 mg/kg by LC/MS/MS analysis. In kind it is ADME, organism-based. The following applies: in vivo. In outline:
as §1

A short description of series [28]: Clearance in human hepatocytes by LC-MS/MS analysis. In kind it is ADME, cell-based, Hepatocyte.
Series [29] in a line: Drug metabolism in rat hepatocytes assessed as N-dealkylation by LC-MS/MS analysis. The series is classed as ADME, cell-based, Hepatocyte.
Series [30] can be described thus: Drug metabolism in rat hepatocytes assessed as taurine metabolite formation by LC-MS/MS analysis. The series is classed as ADME, cell-based, Hepatocyte.
Series [31] in a line: Drug metabolism in dog hepatocytes assessed as N-dealkylation by LC-MS/MS analysis. In kind it is ADME, cell-based, Canis lupus familiaris, Hepatocyte.
Series [32] can be described thus: Drug metabolism in human hepatocytes assessed as taurine metabolite formation by LC-MS/MS analysis. In kind it is ADME, cell-based, Hepatocyte.

Chain of Free fatty acid receptor 1 (O14842 whole entry): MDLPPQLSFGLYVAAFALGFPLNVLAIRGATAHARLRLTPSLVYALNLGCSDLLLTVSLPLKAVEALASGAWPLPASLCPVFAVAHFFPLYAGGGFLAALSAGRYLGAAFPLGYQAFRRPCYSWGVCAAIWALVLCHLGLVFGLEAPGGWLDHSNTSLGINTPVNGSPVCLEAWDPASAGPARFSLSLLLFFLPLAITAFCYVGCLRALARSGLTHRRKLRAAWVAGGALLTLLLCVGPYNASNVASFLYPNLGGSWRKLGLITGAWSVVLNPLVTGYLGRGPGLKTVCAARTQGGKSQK

Consider `O=C(O)CCc1ccc(OCc2ccc(CN3CCC4(C=Cc5ccccc54)CC3)cc2)cc1F`, for which, in series [1], the K was found to be 0.0866 min⁻¹.

Turning to `CC#C[C@@H](CC(=O)O)c1ccc(OCc2ccc(CN3CCC4(C=Cc5ccccc54)CC3)cc2)cc1` [LY2881835], the metabolised at 0.5 h in series [2] was determined as 79%. The compound also displayed a CLH in series [3] of 0.09 h⁻¹. For the same compound, the Activity entry with Rattus norvegicus [4] was “Dose-dependent effect”. Also, the outcome in the series on Mus musculus and in the series with Rattus norvegicus [6] was Active. Moreover, the K in [1] stood at 0.00822 min⁻¹. In addition, the Emax in [5] was 4%.

Consider `CC#C[C@@H](CC(=O)O)c1ccc(OCc2ccc(CN3CCCc4cccc(OC)c43)s2)cc1`, for which the Vd in series [7] was found to be 1 L/kg; in series [22] it was 1.2 L/kg; in series [26] it was 3.9 L/kg. Moreover, the half-life was 4.4 h in series [8]; 5.6 h in series [18]; 4.2 h in [20]; 4.2 h in series [24]; 4.4 h in series [25]. Moreover, in series [2], the metabolised at 0.5 h stood at 38%. The bioavailability in series [9] came to 95%; in series [10], 55%; in series [27] it was 62%. The CLH in [3] was < 0.05 h⁻¹; in [28], 0.17 h⁻¹. Moreover, the time of peak concentration (Tmax) is 0.5 h in [11] and 0.6 h in [19]. Further, the clearance in [12] turned out to be 15.4 mL/min/kg; in series [14] it was 3.8 mL/min/kg; in [15], 4.6 mL/min/kg. The Drug metabolism entry in series [13] is reported as “Metabolite_Notdetected”; in series [16], “Metabolite_Detected”. For the same compound, in the series on Rattus norvegicus [4], the Activity entry was “Dose-dependent effect”. Besides, the Cmax in [17] is 552 ng/mL; in [21], 2290 ng/mL; in [23], 4140 ng/mL. The result with Mus musculus and in the series with Rattus norvegicus [6] was Active. For the same compound, the Emax in [5] is 4%.

As to `CC#C[C@@H](CC(=O)O)c1ccc(OCc2ccc(CN3CCC4(C=Cc5ccccc54)CC3)s2)cc1`, the Drug metabolism entry in series [29], in [30], in [31] and in series [32] was “Metabolite_Detected” in each case.

Regarding `CC#C[C@@H](CC(=O)O)c1ccc(OCc2ccc(CN3CCC4(CCc5ccccc54)CC3)s2)cc1`, the Vd in [7] was 0.2 L/kg; in [22], 0.8 L/kg; in [26] it was 1.6 L/kg. Besides, the half-life in series [8] is 3.8 h; in series [18] it was 1.6 h; in series [20] it was 1.7 h; in series [24], 1.7 h; in series [25] it was 3.8 h. In series [2], the metabolised at 0.5 h turned out to be 98%. In addition, the figures for the bioavailability in series [9], in series [10] and in series [27] were 46%, 17% and 21%, respectively. Besides, the Drug metabolism entry in [29] is reported as “Metabolite_Detected”; in [13], “Metabolite_Notdetected”; in [16], “Metabolite_Notdetected”; in series [30] it was “Metabolite_Detected”; in series [31], “Metabolite_Detected”; in [32] it was “Metabolite_Detected”. Besides, the CLH in series [3] worked out at 0.1 h⁻¹; in [28], 0.23 h⁻¹. Besides, the Tmax in [11] came out at 2 h; in series [19] it was 0.5 h. Also, the clearance in series [12] was 9.3 mL/min/kg; in series [14], 20 mL/min/kg; in [15], 2.2 mL/min/kg. In addition, the Activity result in the series with Rattus norvegicus [4] was “Dose-dependent effect”. Also, the Cmax in series [17] was determined as 184 ng/mL; in series [21], 1100 ng/mL; in series [23] it was 829 ng/mL. Moreover, the outcome in the series with Mus musculus and in the series on Rattus norvegicus [6] was Active. For the same compound, the Emax in series [5] came to 4%.
